# Screens as filed in PubChem.
# Rows were chosen to be rich in hits. Some 2.9% of all compounds tested hit in one or more screens of this group.
# UBC13 polyUb: blocks human UBC13 polyubiquitin chain formation. P61088. TR-FRET. inhibition, % at 20 µM. 0.47% of 330,000 active; in the data active = inhibition above about 45%, passing the limit was not always enough
# MEKK2 mut-MEK5: signal of MEK5 binding to mutant human MEKK2 PB1 domain; 0.35% of 290,000 active; bead flow cytometry, Alexa488-MEK5 binding to MEKK2 mutant; percent response, % at 10 µM; in the data active = percent response above about 24%, passing the limit was not always enough
# Apaf-1 inh: human Apaf-1 inhibition; reconstituted apoptosome caspase-3 activity, DEVD-Rh110 fluorescence; inhibition, % at 20 µM; 0.71% of 330,000 active; AID 489030; active = inhibition of at least 40% at 20 µM;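 note: plate controls were DMSO wells for no effect and DEVD-CHO caspase inhibitor wells for full effect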
# Target sequence (O14727 whole entry, looked up): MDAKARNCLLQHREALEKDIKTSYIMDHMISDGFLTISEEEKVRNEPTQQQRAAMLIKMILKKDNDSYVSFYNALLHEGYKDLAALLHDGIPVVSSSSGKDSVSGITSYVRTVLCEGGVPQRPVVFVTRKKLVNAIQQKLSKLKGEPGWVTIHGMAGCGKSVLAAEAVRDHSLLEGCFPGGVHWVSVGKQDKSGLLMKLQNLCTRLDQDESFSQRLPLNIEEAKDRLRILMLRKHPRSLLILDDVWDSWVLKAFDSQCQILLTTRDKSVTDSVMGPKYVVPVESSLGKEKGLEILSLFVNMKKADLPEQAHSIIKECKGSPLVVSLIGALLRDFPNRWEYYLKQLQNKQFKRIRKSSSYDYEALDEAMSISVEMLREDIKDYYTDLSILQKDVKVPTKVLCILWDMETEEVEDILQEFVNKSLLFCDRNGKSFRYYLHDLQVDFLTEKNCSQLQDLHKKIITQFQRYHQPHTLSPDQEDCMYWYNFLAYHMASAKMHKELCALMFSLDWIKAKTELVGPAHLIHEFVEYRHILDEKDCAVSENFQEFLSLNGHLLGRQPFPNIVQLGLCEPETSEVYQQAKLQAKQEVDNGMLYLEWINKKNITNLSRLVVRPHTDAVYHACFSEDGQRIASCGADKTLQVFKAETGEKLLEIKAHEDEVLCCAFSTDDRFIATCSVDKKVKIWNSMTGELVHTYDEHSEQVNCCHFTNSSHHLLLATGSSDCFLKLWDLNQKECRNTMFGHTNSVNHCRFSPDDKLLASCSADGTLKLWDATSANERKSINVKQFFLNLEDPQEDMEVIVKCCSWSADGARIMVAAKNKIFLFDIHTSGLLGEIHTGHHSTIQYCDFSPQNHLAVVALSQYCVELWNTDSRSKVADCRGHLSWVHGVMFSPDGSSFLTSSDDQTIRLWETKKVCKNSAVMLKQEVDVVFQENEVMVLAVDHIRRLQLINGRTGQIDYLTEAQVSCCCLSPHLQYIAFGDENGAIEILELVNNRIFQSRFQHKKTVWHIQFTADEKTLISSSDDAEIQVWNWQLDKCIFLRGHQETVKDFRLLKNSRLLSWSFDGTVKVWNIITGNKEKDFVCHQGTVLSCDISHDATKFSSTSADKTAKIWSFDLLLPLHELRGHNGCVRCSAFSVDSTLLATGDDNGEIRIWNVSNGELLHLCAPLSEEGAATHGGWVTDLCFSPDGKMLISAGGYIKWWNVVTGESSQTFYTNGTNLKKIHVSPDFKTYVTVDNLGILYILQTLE
#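 Material: cell-free apoptosome with Apaf-1, procaspase-3 and caspase-9; Buffer or medium: Hepes pH 7.5 with detergent and BSA; Reagent: cytochrome c trigger plus (Z-DEVD)2-Rh110 caspase-3 substrate; Times: compound with Apaf-1, dATP, procaspase-3 30 min, then 50 min reaction, room temperature; Technique: Rh110 fluorescence intensity.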
# MEKK2 WT-MEK5: raises or lowers MEK5 binding to wildtype human MEKK2 PB1 domain | Q9Y2U5 | bead flow cytometry, Alexa488-MEK5 binding to MEKK2 WT; actives lie on both sides | binding response (% of control), % at 10 µM | 1.1% of 290,000 active | AID 1531; in the data active = binding response below about 67% or above about 130%
# MEKK3 PB1 HTS: MEKK3-MEK5 PB1 interaction, increase or decrease. 1.4% of 290,000 active. bead-based flow cytometry, Alexa488-MEK5 binding to MEKK3; actives lie on both sides; 0 = blocked by unlabeled MEK5, 100 = vehicle. Q99759. binding response (% of control), % at 10 µM;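 active = binding response more than 3 SD above or below the average of its plate-row segment, actives on both sides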;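 note: Alexa488 bead fluorescence after subtracting the streptavidin-only scavenger bead signal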
# MEKK2wt confirm: raises or lowers MEK5 binding to wildtype human MEKK2, retest; shares compounds with MEKK3 PB1 HTS; bead flow cytometry, Alexa488-MEK5 binding to MEKK2 WT; actives lie on both sides; binding response (% of control), % at 10 µM; 2.4% of 5,900 active; AID 1892; in the data active = binding response below about 16% or above about 210%; inactive = in between
# MEKK2mut-MEK5: signal of MEK5 binding to mutant human MEKK2, retest; shares compounds with MEKK3 PB1 HTS; bead flow cytometry, Alexa488-MEK5 binding to MEKK2 mutant; percent response, % at 10 µM; 2% of 5,900 active; AID 1893; in the data active = percent response mostly above about 71%, no sharp cut-off; inactive = mostly below about 38%;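 note: higher means compound restores mutant binding toward wildtype level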
# MEKK3-MEK5 inh: MEKK3-MEK5 PB1 inhibition, single concentration confirmation; bead flow cytometry, Alexa488-MEK5 binding to MEKK3; active compounds read low; shares compounds with MEKK3 PB1 HTS; AID 1894; 1.8% of 5,900 active; binding response (% of control), % at 10 µM;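 active = binding response below 72% of control, or above a set upper limit, though filed actives all read lower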;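 note: 100% = DMSO only wells and 0% = binding blocked by excess unlabeled MEK5; lower values mean stronger disruption of MEK5 binding to MEKK3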
# * = called active by the depositor; . = no result given; [ ] = another dose, or the depositor's remark.
SMILES,UBC13 polyUb,MEKK2 mut-MEK5,Apaf-1 inh,MEKK2 WT-MEK5,MEKK3 PB1 HTS,MEKK2wt confirm,MEKK2mut-MEK5,MEKK3-MEK5 inh
CC#CCN1c2ccccc2[C@]23C[C@@H](C(=O)OC)N(C(=O)NC4CCCCC4)C2=NC(C(=O)OC)=C(C(=O)OC)[C@H]13,-14.1,0.0,4.4,101.0,101.0,.,.,.
Cc1cccc(-c2cc3nc4c(c(NCc5ccco5)n3n2)CCCC4)c1,4.3,16.0,18.2,136.0*,110.0,108.0,1.0,104.0
Cc1ccc(C)c(OCC(=O)Nc2ccc(S(=O)(=O)Nc3ccccn3)cc2)c1,2.9,-1.0,1.1,102.0,134.0*,108.0,4.0,105.0
CCOC(=O)CSc1nc2cc(C)ccc2cc1C#N,9.5,-5.0,9.6,101.0,103.0,.,.,.
O=C(CSc1ncc(-c2ccc(F)cc2)n1Cc1ccco1)Nc1nccs1,-3.9,1.0,35.0,97.0,98.0,.,.,.
COc1cc(OC)cc(N(C(=O)c2snc(C(N)=O)c2N)C(C(=O)NCC2CCCO2)c2ccc(C)o2)c1 (centres undefined),4.0,5.0,9.5,102.0,99.0,.,.,.
COc1ccc(C(CC(=O)O)NC(=O)c2ccco2)cc1OC (centres undefined),7.9,24.0*,-12.5,111.0,110.0,101.0,-1.0,99.0
CN(CC(=O)Nc1cccc2c1CCCC2)S(=O)(=O)c1ccc(Br)cc1,8.7,-3.0,16.9,94.0,94.0,.,.,.
CN(C(=O)Cc1c(C(=O)O)n(C)c2ccccc12)c1ccc(Cl)cc1,-1.3,4.0,1.8,105.0,102.0,.,.,.
Cc1cccc(C(=O)C2CCN(S(=O)(=O)c3cccc(C(=O)O)c3)CC2)c1,-4.0,-6.0,-0.4,98.0,99.0,.,.,.
Cc1ccc(-c2nc3ccccc3n3nnnc23)cc1,.,-6.0,.,86.0,82.0*[inhibitor],98.0,-10.0,101.0
COc1cc(OC)c(C(=O)OCC(=O)N(Cc2ccccc2)C(C)(C)C)cc1OC,-1.0,-1.0,6.4,101.0,104.0,.,.,.
COc1cccc(Nc2nc(NCC3CCCO3)c3ccccc3n2)c1 (centres undefined),42.2,20.0,32.6,144.0*,106.0,141.0,31.0,105.0
O=C(NCCc1c[nH]c2ccccc12)/C(=C\c1cccs1)NC(=O)c1ccccc1,-5.5,-1.0,4.3,96.0,41.0*[inhibitor],101.0,1.0,105.0
COc1ccc(/C=N/NC(=O)c2ccncc2)cc1OC,-5.3,-4.0,-4.3,96.0,100.0,.,.,.
COc1ccc(CNC(=O)CN(Cc2ccc(F)cc2)C(=O)c2csnn2)cc1,4.5,5.0,-6.0,124.0,148.0*,98.0,-2.0,97.0
C=CC(=O)NCCCc1cc(C(C)(C)C)c(O)c(C(C)(C)C)c1,3.9,10.0,-9.3,112.0,103.0,.,.,.
N=C1/C(=C\c2ccc(SCc3ccccc3)o2)C(=O)N=C2SC(CC(=O)N3CCOCC3)=NN12,3.1,-12.0,5.5,50.0,48.0*[inhibitor],94.0,-6.0,94.0
COc1ccc(C(CNC(=O)c2cccc(S(=O)(=O)Nc3ccc(F)cc3)c2)N(C)C)cc1 (centres undefined),9.7,.,2.8,.,.,.,.,.
COc1ccc(OC)c(-c2nnc3n2N=C(c2ccc(OC)c(OC4CCCC4)c2)CS3)c1,27.5,.,37.6,.,.,.,.,.
CC1CCN(S(=O)(=O)c2ccc(NC(=O)CN3CCCC(C)C3)cc2)CC1 (centres undefined),13.6,-22.0,-7.8,24.0*[inhibitor],15.0*[inhibitor],99.0,2.0,100.0
COc1cc2c(C(=O)NCCCN3CCN(c4cccc(Cl)c4)CC3)cn(C)c(=O)c2cc1OC,3.3,13.0,3.9,146.0*,127.0*,123.0,17.0,105.0
C(=C\c1nc(-c2cccnc2)no1)/c1ccccc1,11.9,-46.0,-23.4,6.0*[inhibitor],3.0*[inhibitor],98.0,-1.0,99.0
NCCNc1ccc([N+](=O)[O-])c(Sc2nc3ccccc3[nH]2)c1,-1.3,6.0,0.3,115.0,116.0,.,.,.
C#CCOCCOCCOCCNc1nc(N2CCN(C(=O)[C@H](CCCCN)n3cc(CN)nn3)CC2)nc(N2CCN(C(=O)[C@H](CC(N)=O)n3cc(C(N)[C@H](C)CC)nn3)CC2)n1 (some centres undefined),37.1,.,8.9,.,.,.,.,.
SMILES,UBC13 polyUb,MEKK2 mut-MEK5,Apaf-1 inh,MEKK2 WT-MEK5,MEKK3 PB1 HTS,MEKK2wt confirm,MEKK2mut-MEK5,MEKK3-MEK5 inh
CC(=O)Nc1cccc(Oc2ncnc3scc(-c4ccccc4)c23)c1,3.2,-1.0,5.5,110.0,101.0,.,.,.
CCOc1nc(Nc2ccc(OC)c(Cl)c2)nc(N2CCN(c3ccc(OC)cc3)CC2)n1,-10.7,33.0*,13.4,77.0,79.0*[inhibitor],112.0,4.0,103.0
CC1CCCN(CC(O)CN)C1 (centres undefined),-10.7,2.0,6.6,100.0,91.0,.,.,.
CC(=O)O[C@H]1[C@H](C)OC=C[C@@H]1OC(C)=O,-0.8,9.0,6.7,151.0*,106.0,109.0,6.0,103.0
O=C(/C(=N\Nc1ccc(Br)cc1)Sc1nnnn1-c1ccccc1)c1ccccc1,-14.7,-1.0,15.4,104.0,130.0*,107.0,-2.0,104.0
COc1ccc(Oc2ccc(C(F)(F)F)cc2NC(=O)c2ccc(F)cc2)cc1,-11.5,28.0,9.9,122.0,133.0*,102.0,-8.0,97.0
COc1cc(C(C(=O)NC(C)(C)C)N(Cc2ccc3c(c2)OCO3)C(=O)c2cnccn2)cc(OC)c1OC (centres undefined),-4.6,-14.0,-2.2,58.0,40.0*[inhibitor],101.0,-2.0,100.0
CC(/C=N\NC(=O)CN1CCN(S(=O)(=O)c2ccc(C)cc2)CC1)=C\c1ccccc1,.,0.0,.,107.0,132.0*,99.0,-2.0,106.0
COc1ccc(CNC(=O)COC(=O)c2cc(C)nc3ccccc23)cc1,-1.8,.,1.4,.,.,.,.,.
CC(=O)N1CCC(C(=O)OCc2ccccc2F)(c2ccccc2)CC1,2.6,3.0,11.9,101.0,98.0,.,.,.
CCNc1nc(CN2CCOCC2)nc2sc3c(c12)CCC3,3.2,5.0,2.9,102.0,102.0,.,.,.
COc1ccc2oc(=O)c(/C(N)=N/NC(=O)c3ccncc3)cc2c1,-14.6,6.0,2.0,109.0,103.0,.,.,.
Cc1noc(C)c1COc1ccc(C(=O)OC(C)C(=O)Nc2ccc(S(=O)(=O)N3CCOCC3)cc2)cc1 (centres undefined),3.2,2.0,11.8,105.0,152.0*,99.0,-2.0,104.0
CCn1c(SCC(=O)NNC(=O)c2ccco2)nnc1-c1ccco1,-4.5,-13.0,4.9,85.0,94.0,.,.,.
Cc1c(CN(C)C)c2c(n1Cc1ccccc1)C(=O)c1ccc(Br)cc1-2,-73.1,17.0,13.2,139.0*,89.0,133.0,21.0,108.0
CCOC(=O)C1CCN(C(=O)C2CCN(c3nc4ccc(OC)cc4s3)CC2)CC1,3.4,7.0,11.5,118.0,122.0*,110.0,8.0,108.0
